{"data": "Measured values gathered from unrelated publications", "target": "Serine/threonine-protein kinase WNK3 (WNK3, Homo sapiens, UniProt Q9BYP7)", "note": "Compare with care: the assays were run in different laboratories."}
{"SMILES": "Nc1ncc2c(n1)-c1c([nH]c3ccc(C#CC4CC4)cc13)CCCC2", "test": "binding, competition with immobilised ligand", "conditions": "1 µM", "remaining binding [%]": 89}
{"SMILES": "c1cncc(-c2cccc(Nc3nccc(NC4CCCCC4)n3)c2)c1", "test": "binding, competition with immobilised ligand", "conditions": "10 µM", "remaining binding [%]": 94}
{"SMILES": "O=C(NCC1CCOCC1)c1n[nH]cc1NC(=O)c1c(F)cccc1F", "test": "binding, competition with immobilised ligand", "conditions": "1 µM", "remaining binding [%]": 95}
{"SMILES": "FC(F)(F)Oc1cccc(-c2cnc3ccc(-c4ccncc4)nn23)c1", "test": "binding, competition with immobilised ligand", "conditions": "5 µM", "remaining binding [%]": 77}
{"SMILES": "COc1ccnn2ncc(-c3ccnc(N(C)C)n3)c12", "test": "binding", "conditions": "1 µM", "remaining binding [%]": 92}
{"SMILES": "Cc1nccc(COC(=O)N2C[C@@H]3[C@@H](CNC(=O)c4ccc5[nH]nnc5c4)[C@@H]3C2)n1", "test": "cell-free assay, competition with immobilised ligand", "conditions": "1 µM", "remaining binding [%]": 91}
{"SMILES": "O=C(NCCCN1CCOCC1)c1ccc(Nc2nccc(-c3cc4ccccc4s3)n2)cc1", "test": "binding, competition with immobilised ligand", "conditions": "1 µM", "remaining binding [%]": 100}
{"SMILES": "N[C@H]1CCN(c2nccc(-c3cnn4ncccc34)n2)C1", "test": "binding", "conditions": "1 µM", "remaining binding [%]": 90}
{"SMILES": "CNCc1ccccc1-c1csc([C@H](C)Nc2nc(C)nc3cc(OC)c(OC)cc23)c1", "test": "cell-free assay, competition with immobilised ligand", "conditions": "1 µM", "remaining binding [%]": 98}
{"SMILES": "CN(C)c1ncc(F)c(-c2cnn3ncccc23)n1", "test": "binding", "conditions": "1 µM", "remaining binding [%]": 90}
{"SMILES": "Cn1cc(Cl)c2c(Oc3c(F)cc(Nc4cc(Cl)nc(N)n4)cc3F)ccnc21", "test": "cell-free assay, competition with immobilised ligand", "conditions": "0.1 µM", "remaining binding [%]": 95}
{"SMILES": "CCN1CCN(Cc2ccc(C(=O)Nc3ccc(C)c(Oc4ccc5c(c4)CC(=O)N5)c3)cc2C(F)(F)F)CC1", "test": "binding, competition with immobilised ligand", "conditions": "1 µM", "remaining binding [%]": 100}
{"SMILES": "CN(C)c1nccc(-c2cnn3ncccc23)n1", "test": "binding", "conditions": "1 µM", "remaining binding [%]": 100}
{"SMILES": "CN([C@@H]1CCc2c(CC(=O)O)c3cc(S(C)(=O)=O)ccc3n2C1)S(=O)(=O)c1ccc(F)cc1", "test": "cell-free assay, competition with immobilised ligand", "conditions": "1 µM", "remaining binding [%]": 83}
{"SMILES": "Cc1cnc(Nc2ccc(C(=O)N3CCC(N4CCCC4)CC3)cc2)nc1-c1cc2ccccc2s1", "test": "binding, competition with immobilised ligand", "conditions": "1 µM", "remaining binding [%]": 100}
{"SMILES": "C[C@H]1CCN(c2nccc(-c3cnn4ncccc34)n2)C1", "test": "binding", "conditions": "1 µM", "remaining binding [%]": 98}
{"SMILES": "CCC(=O)N[C@H]1CC[C@@H](C(=O)N(C)c2ccc(-c3nc4ccccc4o3)cc2)C1", "test": "cell-free assay, competition with immobilised ligand", "conditions": "1 µM", "remaining binding [%]": 92}
{"SMILES": "O=C(c1ccc(Nc2nccc(-c3cc4ccccc4s3)n2)cc1)N1CCC(N2CCCC2)CC1", "test": "binding, competition with immobilised ligand", "conditions": "1 µM", "remaining binding [%]": 100}
{"SMILES": "COc1ccc2c(c1)O[C@@H](c1ccc(OC)c(OC)c1)C[C@H]2NC(=O)C1(c2ccc3c(c2)OC(F)(F)O3)CC1", "test": "cell-free assay, competition with immobilised ligand", "conditions": "1 µM", "remaining binding [%]": 100}
{"SMILES": "CC1CCCN1c1nccc(-c2cnn3ncccc23)n1 (stereo not shown)", "test": "binding", "conditions": "1 µM", "remaining binding [%]": 100}
{"SMILES": "COc1cnc(Nc2cccc(S(N)(=O)=O)c2)nc1N1CCN(c2ccccc2)C(=O)C1", "test": "binding, competition with immobilised ligand", "conditions": "1 µM", "remaining binding [%]": 97}
{"SMILES": "O=S(=O)(NC1CCC(c2cc(F)ccc2F)(S(=O)(=O)c2ccc(Cl)cc2)CC1)C(F)(F)F (stereo not shown)", "test": "cell-free assay, competition with immobilised ligand", "conditions": "1 µM", "remaining binding [%]": 100}
